Series [1] can be described thus: Cytotoxic activity against HEK293 cells assessed as reduction in cell viability incubated for 6 hrs. The note with it: human. It is filed as cell-based. Summed up:
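HEK293 cells transfected with the CMV-TLR7 construct alone, treated with a compound dilution series for 6 h at 37°C, 5% CO₂. Viability read by ATP luminescence. Reported as CC50.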

The target of the next series is T1, Toll-like receptor 8 (Homo sapiens, UniProt Q9NR97).
T1 sequence (Q9NR97 whole entry): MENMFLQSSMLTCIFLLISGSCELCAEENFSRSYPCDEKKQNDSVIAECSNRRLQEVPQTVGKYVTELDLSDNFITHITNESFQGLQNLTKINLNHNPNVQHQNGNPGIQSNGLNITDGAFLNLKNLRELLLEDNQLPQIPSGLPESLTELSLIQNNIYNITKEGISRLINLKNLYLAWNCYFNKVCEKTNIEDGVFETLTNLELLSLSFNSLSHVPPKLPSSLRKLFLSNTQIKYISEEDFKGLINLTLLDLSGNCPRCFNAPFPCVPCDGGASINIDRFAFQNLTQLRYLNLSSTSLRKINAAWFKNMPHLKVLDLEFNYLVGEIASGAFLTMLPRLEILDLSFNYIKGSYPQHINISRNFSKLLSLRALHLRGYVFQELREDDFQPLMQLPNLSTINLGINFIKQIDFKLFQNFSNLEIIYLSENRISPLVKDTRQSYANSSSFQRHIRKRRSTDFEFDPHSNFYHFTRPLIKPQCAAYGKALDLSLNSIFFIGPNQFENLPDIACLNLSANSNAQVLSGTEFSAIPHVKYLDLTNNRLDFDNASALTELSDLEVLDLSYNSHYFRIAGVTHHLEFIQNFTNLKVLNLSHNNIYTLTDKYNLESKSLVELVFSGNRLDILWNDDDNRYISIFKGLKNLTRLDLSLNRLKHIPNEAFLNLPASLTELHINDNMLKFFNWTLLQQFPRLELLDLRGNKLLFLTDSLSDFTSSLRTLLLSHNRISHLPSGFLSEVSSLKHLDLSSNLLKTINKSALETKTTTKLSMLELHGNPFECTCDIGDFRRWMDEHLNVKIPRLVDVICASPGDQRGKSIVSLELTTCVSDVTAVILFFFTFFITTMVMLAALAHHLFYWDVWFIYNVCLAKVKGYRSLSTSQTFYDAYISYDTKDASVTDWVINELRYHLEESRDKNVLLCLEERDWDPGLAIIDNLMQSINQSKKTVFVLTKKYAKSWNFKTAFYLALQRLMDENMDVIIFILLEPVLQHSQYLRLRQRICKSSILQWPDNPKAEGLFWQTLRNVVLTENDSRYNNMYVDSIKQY
Nature of the series: Agonist activity at human TLR8 expressed in HEK293 cells assessed as induction of receptor activation incubated for 6 hrs by NF-kappaB-luciferase reporter gene assay. Particulars: hek293, 6 h. The class given is cell-based. Summed up: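 HEK293 cells transiently transfected overnight at 37°C with CMV-TLR8 plasmid (wild type or dLRR2 mutant) plus NFκB-luc reporter, then exposed to compound for 6 h at 37°C, 5% CO₂. Luciferase read-out. Quadruplicate dose-response. LEC is the concentration giving an effect at least two-fold above the assay SD, averaged over two or more independent experiments.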

Series [2] concerns the target T2, Toll-like receptor 7 (Homo sapiens) (UniProt Q9NYK1).
T2 sequence (whole entry): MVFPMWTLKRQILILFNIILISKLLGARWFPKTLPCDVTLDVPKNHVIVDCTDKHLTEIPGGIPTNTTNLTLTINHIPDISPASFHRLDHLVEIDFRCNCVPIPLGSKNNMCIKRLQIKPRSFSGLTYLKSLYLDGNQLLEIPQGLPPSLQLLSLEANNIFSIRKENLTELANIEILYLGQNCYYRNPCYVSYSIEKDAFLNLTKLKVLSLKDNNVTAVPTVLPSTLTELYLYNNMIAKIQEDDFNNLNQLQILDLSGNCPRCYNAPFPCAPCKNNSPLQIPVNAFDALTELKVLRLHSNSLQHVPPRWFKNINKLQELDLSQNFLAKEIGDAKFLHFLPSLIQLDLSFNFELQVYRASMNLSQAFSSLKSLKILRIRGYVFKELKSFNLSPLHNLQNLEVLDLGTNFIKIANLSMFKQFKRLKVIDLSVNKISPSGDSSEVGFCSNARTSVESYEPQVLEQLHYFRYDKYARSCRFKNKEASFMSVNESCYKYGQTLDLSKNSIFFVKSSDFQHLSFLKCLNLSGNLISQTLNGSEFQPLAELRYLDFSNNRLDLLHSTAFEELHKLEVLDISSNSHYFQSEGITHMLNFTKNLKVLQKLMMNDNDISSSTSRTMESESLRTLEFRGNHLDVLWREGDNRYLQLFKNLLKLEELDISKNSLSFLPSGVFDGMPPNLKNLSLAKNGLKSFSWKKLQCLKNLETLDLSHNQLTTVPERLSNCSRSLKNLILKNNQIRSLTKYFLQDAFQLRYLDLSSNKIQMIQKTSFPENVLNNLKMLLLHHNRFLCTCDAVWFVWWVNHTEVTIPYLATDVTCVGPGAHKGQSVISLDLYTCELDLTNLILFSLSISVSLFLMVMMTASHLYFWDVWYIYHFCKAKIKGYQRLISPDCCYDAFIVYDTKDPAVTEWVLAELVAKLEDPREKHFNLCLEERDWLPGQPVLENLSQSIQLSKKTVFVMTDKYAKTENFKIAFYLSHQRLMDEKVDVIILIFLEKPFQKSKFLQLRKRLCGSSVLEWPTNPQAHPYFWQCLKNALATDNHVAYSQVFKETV
The experiment in a line: Agonist activity at human TLR7 expressed in HEK293 cells assessed as induction of receptor activation incubated for 6 hrs by NF-kappaB-luciferase reporter gene assay. It is filed as cell-based. Summed up:
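HEK293 cells transiently transfected overnight with CMV-TLR7 (wild type or dLRR2 mutant) plus NFκB-luc plasmids. Seeded at 1.67 x 10^5 cells/mL onto compound in 4% DMSO (stock), 6 h at 37°C, 5% CO2, luciferase readout. Quadruplicate dose-response. LEC is the concentration giving an effect at least two-fold above assay SD. Values averaged over independent experiments where repeated.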

The target of series [3] is T2, Toll-like receptor 7 (Homo sapiens). The experiment in a line: Agonist activity at TLR7 in human PBMC assessed as suppression of HCV replicon replication in human HuH7 luc/neo cells harboring RNA encoding bicistronic expression construct comprising wild type HCV type 1b NS3-NS5B regions exposed to conditioned media from compound treated PBMCs by luciferase reporter gene assay. The class given is cell-based. Summed up:
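PBMCs from buffy coats of at least two donors (Ficoll), in RPMI with 10% human AB serum, 2 x 10^5 cells/well, incubated overnight with compound. Supernatant transferred onto Huh7-luc/neo replicon cells plated the day before (2.2 x 10^3/well). Luciferase read after 24 h. EC50 is the concentration applied to PBMCs giving 50% luciferase reduction. Recombinant IFN-α2a standard.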

Series [4] can be described thus: Metabolic stability in human liver microsomes assessed as drug metabolism after 15 mins at 1 uM. The class given is ADME, microsome. The note with it: read-out: Drug metabolism. Summed up:
(§1)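 Compound at 1µM incubated with liver microsomes of the stated species. Percent of compound metabolized after 15 min.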

Series [5] in a line: Metabolic stability in mouse liver microsomes assessed as drug metabolism after 15 mins at 1 uM. The class given is ADME, microsome. Particulars: read-out: Drug metabolism. Summed up: as §1

As for `CCCCNc1nc(N)nc2cc(C(N)=O)ccc12`, the CC50 at 6 h in series [1] is greater than 18 µM. Further, the MEC on Toll-like receptor 8 was determined as 2 µM; in series [2], 0.4 µM; in series [3], 0.15 µM.
For the molecule `CCCCNc1nc(N)nc2cc(CN(C)C)ccc12`, in series [1], the half-maximal cytotoxic concentration (CC50) at 6 h is greater than 18 µM. Further, the values for the MEC (on Toll-like receptor 8; in series [2]; in series [3]) were 0.04 µM, 0.2 µM and 0.04 µM, respectively.
For the molecule `CC(C)CCNc1nc(N)nc2ccccc12`, the half-maximal cytotoxic concentration (CC50) at 6 h in series [1] was greater than 25 µM. For the same molecule, the results for the MEC (on Toll-like receptor 8; in series [2]; in series [3]) were 2.11 µM, greater than 25 µM and 1.5 µM, respectively.
As for `CCCCNc1nc(N)ncc1OCC`, the 50% cytotoxic concentration (CC50) at 6 h in series [1] is greater than 25 µM. The MEC is 1.1 µM on Toll-like receptor 8, 4.7 µM in series [2] and 1.43 µM in series [3].
Take `CCCCNc1nc(N)nc2cc(F)c(F)cc12`: the 50% cytotoxic concentration (CC50) at 6 h in series [1] is greater than 18 µM. Further, the MEC at Toll-like receptor 8 is 0.1 µM; in series [2], 1.8 µM; in series [3] it was 0.26 µM.
In the case of `CCCCNc1nc(N)nc2cc(CO)ccc12`, in series [1], the CC50 at 6 h is greater than 18 µM. Besides, the values for the MEC (at Toll-like receptor 8; in series [2]; in series [3]) were 0.1 µM, 0.1 µM and 0.05 µM, respectively.
As for `CCCCNc1nc(N)nc2c(F)cccc12`, in series [1], the half-maximal cytotoxic concentration (CC50) at 6 h was greater than 18 µM. For the same molecule, the MEC on Toll-like receptor 8 was determined as 0.3 µM; in series [2], 0.2 µM; in series [3], 0.07 µM.
In the same order, the values of `COCCCNc1nc(N)nc2ccccc12` are greater than 25 µM, 0.01 µM, 0.46 µM and 0.04 µM.
`CCCCNc1nc(N)nc2ccc(C(C)=O)cc12`: in series [1], the CC50 at 6 h was greater than 18 µM. Besides, the MEC on Toll-like receptor 8 was found to be 1.9 µM; in series [2] it was 6.1 µM; in series [3], 2.39 µM.
On the same counts, the results for `CNc1nc(N)nc2ccccc12` are greater than 25 µM, 6.87 µM, 18.7 µM and 8.88 µM.
On the same counts, the results for `CCCCNc1nc(N)nc2cccc(CC3CCCC3)c12` are greater than 25 µM, greater than 25 µM, 0.12 µM and 0.09 µM.
In the same order, the values of `CCCCNc1nc(N)nc2cccc(C(=O)N(C)C(C)C)c12` are greater than 25 µM, greater than 25 µM, 5.62 µM and 1.92 µM.
As for `CCCCNc1nc(N)nc2ccc(C(C)O)cc12` (centres undefined), the CC50 at 6 h in series [1] was greater than 18 µM. In addition, the MEC at Toll-like receptor 8 was 5.8 µM; in series [2] it was 12 µM; in series [3], 8.49 µM.
On the same counts, the results for `CCCNc1nc(N)nc2ccccc12` are greater than 25 µM, 0.93 µM, 1.07 µM and 0.67 µM.
With `CCNc1nc(N)nc2ccccc12`, in series [1], the CC50 at 6 h is greater than 25 µM. The MEC is 0.77 µM on Toll-like receptor 8, 3.07 µM in series [2] and 2.27 µM in series [3].
For `CCCCNc1nc(N)nc2ccc(CO)cc12`, the half-maximal cytotoxic concentration (CC50) at 6 h in series [1] was greater than 18 µM. For the same molecule, the MEC on Toll-like receptor 8 came out at 0.2 µM; in series [2], 0.9 µM; in series [3] it was 0.14 µM.
With `CCCCNc1nc(N)nc2cc(OC)ccc12`, the cytotoxic concentration (CC50) at 6 h in series [1] was greater than 18 µM. In addition, the MEC at Toll-like receptor 8 was 0.3 µM; in series [2] it was 0.9 µM; in series [3], 0.15 µM.
In the case of `CCCCNc1nc(N)nc2cccc(Cl)c12`, the metabolised at 0.25 h, 1 µM in series [4] amounted to 99%; in series [5], 88%. The 50% cytotoxic concentration (CC50) at 6 h in series [1] is greater than 25 µM. Further, the MEC came to 1 µM in series [2] and 0.17 µM in series [3].
In the case of `CCCCNc1nc(N)nc2cc(C(=O)N(C)C)ccc12`, the CC50 at 6 h in series [1] is greater than 18 µM. Also, the figures for the MEC (on Toll-like receptor 8; in series [2]; in series [3]) were 0.5 µM, 0.1 µM and 0.06 µM, respectively.
For `CCCCNc1nc(N)nc2ccc(F)cc12`, the CC50 at 6 h in series [1] is greater than 18 µM. Further, the MEC on Toll-like receptor 8 was found to be 0.1 µM; in series [2], 0.3 µM; in series [3], 0.11 µM.
On the same counts, the results for `CCCCNc1nc(N)nc2cc(OC)c(OC)cc12` are greater than 18 µM, 1.1 µM, 10 µM and 2.05 µM.
Turning to `CCCCNc1nc(N)nc2ccc(C#N)cc12`, the CC50 at 6 h in series [1] was greater than 18 µM. For the same molecule, the results for the MEC (at Toll-like receptor 8; in series [2]; in series [3]) were 7.1 µM, greater than 25 µM and 13.2 µM, respectively.
On to `CCCCNc1nc(N)nc2ccc(CCc3ccccn3)cc12`, for which, in series [1], the 50% cytotoxic concentration (CC50) at 6 h was greater than 18 µM. The results for the MEC (at Toll-like receptor 8; in series [2]; in series [3]) were 0.3 µM, 0.1 µM and 0.04 µM, respectively.
In the case of `CCCCNc1nc(N)nc2ccc(OC)cc12`, the CC50 at 6 h in series [1] is greater than 18 µM. For the same molecule, the MEC on Toll-like receptor 8 turned out to be 1.8 µM; in series [2], 5.6 µM; in series [3], 2.44 µM.
With `CCCC(C)Nc1nc(N)nc2ccccc12` (centres undefined), the CC50 at 6 h in series [1] is greater than 25 µM. The MEC on Toll-like receptor 8 came to 0.17 µM; in series [2], 0.71 µM; in series [3] it was 0.1 µM.
Regarding `CCCCNc1nc(N)nc2ccc(CCc3ccc(N(C)C)cc3)cc12`, in series [1], the 50% cytotoxic concentration (CC50) at 6 h was greater than 18 µM. In addition, the MEC on Toll-like receptor 8 was 0.5 µM; in series [2], 0.2 µM; in series [3] it was 0.15 µM.
In the case of `CCCCCNc1nc(N)nc2ccccc12`, in series [1], the CC50 at 6 h was greater than 25 µM. The results for the MEC (on Toll-like receptor 8; in series [2]; in series [3]) were 0.1 µM, 0.06 µM and 0.04 µM, respectively.

These data come from ChEMBL document CHEMBL4184225, “Discovery of selective 2,4-diaminoquinazoline toll-like receptor 7 (TLR 7) agonists” (Bioorg Med Chem Lett, 2018).
